Several values for one entry are separate records, joined by “and”; a condition that tells them apart may be missing. Equal entries are not always repeated.
Legend:
A549 = experiment: Cytotoxicity against human A549 cells after 72 hrs by MTT assay; type: functional, cell-based; conditions: A549, 72 h
How it was run: (§1)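 Compounds dissolved in DMSO; cells seeded at 5 × 10^3 per well and treated after adherence with a range of concentrations for 72 h, with DMSO as negative control. MTT was added for 4 h at 37 °C in the dark, formazan dissolved in DMSO, and absorbance read. IC50 (μM) was calculated as the mean of three independent experiments.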

MDA-MB-435 = experiment: Cytotoxicity against human MDA-MB-435 cells after 72 hrs by MTT assay; type: functional, cell-based; how it was run: as §1
MCF7 = experiment: Cytotoxicity against human MCF7 cells after 72 hrs by MTT assay; type: functional, cell-based; how it was run: as §1
SW-620 = experiment: Cytotoxicity against human SW620 cells after 72 hrs by MTT assay; type: functional, cell-based; how it was run: as §1
HCT-116 = experiment: Cytotoxicity against human HCT116 cells after 72 hrs by MTT assay; type: functional, cell-based; how it was run: as §1
B16-F10 = experiment: Cytotoxicity against mouse B16F10 cells after 72 hrs by MTT assay; type: functional, cell-based; how it was run: as §1
PC-3 = experiment: Cytotoxicity against human PC3 cells after 72 hrs by MTT assay; type: functional, cell-based; how it was run: as §1
4T1 = experiment: Cytotoxicity against mouse 4T1 cells after 72 hrs by MTT assay; type: functional, cell-based; how it was run: as §1
CT26 = experiment: Cytotoxicity against mouse CT26 cells after 72 hrs by MTT assay; type: functional, cell-based; how it was run: as §1
MCF-7 (Homo sapiens) = experiment: Cytotoxicity against human MCF-7 cells after 72 hrs by MTT assay; conditions: MCF-7, 72 h
Mus musculus [1] = experiment: Toxicity in BALB/c mouse assessed as mortality at 120 umol/kg, po administered daily once for 12 days measured on day 8; type: organism-based; conditions: in vivo, 288 h
How it was run: (§2)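 Male BALB/c mice aged 6-8 weeks, n = 6 per group, received 120 μmol/kg by gavage once daily for 12 days in 10% ethanol, with 10% ethanol alone as the control. Survival was followed over time, and mice were weighed at day 12 and then sacrificed. Small intestine was paraffin-embedded, cut into 5 μm sections, H&E-stained and examined by light microscopy. Student's t test was used.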

Mus musculus [2] = experiment: Toxicity in BALB/c mouse assessed as mortality at 120 umol/kg, po administered daily once for 12 days; type: organism-based; conditions: in vivo, 288 h; how it was run: as §2
Mus musculus [3] = experiment: Toxicity in BALB/c mouse assessed as induction of small intestine damage at 120 umol/kg, po administered daily once for 12 days; type: organism-based; conditions: in vivo, 288 h; how it was run: as §2
[4] = Solubility of the compound in 100 gram of water; type: physicochemical; conditions: buffer
How it was run: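 Water solubility was measured at 37 °C as the mass of compound dissolving in 100 g of H2O.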

Row | Compound | IC50 (A549) [µM] | IC50 (MDA-MB-435; Homo sapiens, MDA-MB-435, 72 h) [µM] | IC50 (MCF7; Homo sapiens, MCF7, 72 h) [µM] | IC50 (HCT-116; Homo sapiens, HCT-116, 72 h) [µM] | IC50 (B16-F10; Mus musculus, B16-F10, 72 h) [µM] | IC50 (PC-3; Homo sapiens, PC-3, 72 h) [µM] | IC50 (4T1; Mus musculus, 4T1, 72 h) [µM] | IC50 (CT26; Mus musculus, CT26, 72 h) [µM] | IC50 (MCF-7 (Homo sapiens)) [µM] | other results
1 | CC/C(C)=C(\NCc1c(O)c(O)c(C(C)C)c2cc(C)c(-c3c(C)cc4c(C(C)C)c(O)c(O)c(CN/C(C(=O)O)=C(/C)CC)c4c3O)c(O)c12)C(=O)O | 13.2 | > 40 | 25.8 | 23.4 | 20.1 | > 40 | > 40 | 11.9 |  | IC50 (SW-620; Homo sapiens, SW-620, 72 h): 11.8 µM
2 | Cc1cc2c(C(C)C)c(O)c(O)c(/C=N/C3C(=O)N4[C@@H]3SC(C)(C)[C@@H]4C(=O)O)c2c(O)c1-c1c(C)cc2c(C(C)C)c(O)c(O)c(/C=N/C3C(=O)N4[C@@H]3SC(C)(C)[C@@H]4C(=O)O)c2c1O (single isomer, unassigned) | > 40 | > 40 | > 40 | > 40 | > 40 | > 40 | > 40 | > 40 | > 40 | 
3 | Cc1cc2c(C(C)C)c(O)c(O)c(/C=N/[C@@H](Cc3ccccc3)C(=O)O)c2c(O)c1-c1c(C)cc2c(C(C)C)c(O)c(O)c(/C=N/[C@@H](Cc3ccccc3)C(=O)O)c2c1O | 5.38 | > 40 | > 40 | > 40 | 22.4 | 28.4 | > 40 | 7.36 | > 40 | 
4 | Cc1cc2c(C(C)C)c(O)c(O)c(C=O)c2c(O)c1-c1c(C)cc2c(C(C)C)c(O)c(O)c(C=O)c2c1O [GOSSYPOL] |  |  | 12.6 |  |  |  | 18.8 |  | 12.6 | Activity (Mus musculus [1]): Toxic; Activity (Mus musculus [2]): Non-toxic; Activity (Mus musculus [3]): Toxic; IC50 (MDA-MB-435; mda-mb-435): 11.8 µM and 33.2 µM; IC50 (MCF7; mcf7): 21.6 µM; IC50 (SW-620; sw-620): 17.2 µM; IC50 (HCT-116; hct-116): 3.33 µM and 22 µM; IC50 (B16-F10; b16-f10): 5.54 µM and 18 µM; IC50 (PC-3; pc-3): 9.14 µM and 22.4 µM; IC50 (4T1; 4t1): 21.5 µM; IC50 (CT26; ct26): 2.21 µM and 13.6 µM; solubility [4]: < 0.001 g

From ChEMBL document CHEMBL1212914, “A novel water-soluble gossypol derivative increases chemotherapeutic sensitivity and promotes growth inhibition in colon cancer” (J Med Chem, 2010)
